Usually inhibition stands for the change of the read-out against control, counted positive when it falls.

Calls of active or inactive are those of the source.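 The calls were made as follows, unless noted: active = fluorescence slope after compound addition differing from the mean of all tested samples at 99.7% confidence, mostly higher but some lower; inactive = the rest.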

Test [1] in a line: inhibitors of TNFa-induced NFkB p65 translocation, primary screen, imaging, HUVEC, MLSMR starter and 10KST1 sets (AID 438;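 active = inhibition above 20% together with a positive visual image hit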;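 also: compound added about 3h40 before a 20 min TNFalpha stimulation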;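 as to inhibition: signal is the nuclear over cytoplasmic p65 intensity ratio per well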). As to conditions: HUVEC TNFa-induced p65 nuclear translocation; cell count: measured here: nuclei count (cytotoxicity indicator), at 2.08 µM; inhibition: at 2 µM, stronger effect = higher value, 0% TNFa-plus-vehicle, 100% no-TNFa wells.
The nature of test [2]: inhibitors of mutant huntingtin aggregation, primary screen, imaging, exon1htt(103Q)mCFP cells, high-content imaging (AID 483;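 active = visual image review flags a hit and inhibition of aggregation exceeds 20%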;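 also: compound exposure lasted 3 days before fixation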;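 as to nuclei count: percent of the per-plate median nuclei count of sample wells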). The note with it: exon1htt(103Q)mCFP cell line, aggregate imaging, at 2 µM; inhibition of aggregation: stronger effect = higher value; nuclei count: measured here: cell count, toxicity.
The nature of test [3]: inhibitors of E-selectin induction by TNFa, primary screen, imaging, HUVEC, immunofluorescence, MLSMR starter and 10KST1 sets (AID 487;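 active = visually confirmed hit in the image check and inhibition above 20%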;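 as to inhibition: signal is fraction of cell area covered by stained E-selectin grains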;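 as to nuclei count: 100% = median nuclei count of all wells on the same plate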). As to conditions: HUVEC TNFalpha-induced E-selectin immunofluorescence imaging, at 2 µM; inhibition: stronger effect = higher value; nuclei count: measured here: cell number, toxicity.
The target of test [4] is Voltage-gated potassium channel subunit beta-2 (Rattus norvegicus) (UniProt P62483). The test is described as follows: KvBeta enzyme negative modulators, primary screen, biochemical, NADPH fluorescence (AID 622;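 active = fluorescence slope higher than the sample average by over 3 SD, cut at about -0.22 in these data, passing the limit was not always enough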;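 also: slope of raw intensity against log time taken from 70 to 1610 s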). As to conditions: recombinant KvBeta, 4-cyanobenzaldehyde reduction, at 10 µM, stronger effect = higher value.
For test [5] the target is unchanged. Description: KvBeta positive modulators, primary screen, biochemical, NADPH fluorescence (AID 623;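 active = NADPH fluorescence slope more negative than the mean of all samples by about 3 SD, 99.7% confidence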;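 also: fluorescence intensity change per second fitted from 20 to 320 s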). As to conditions: Recombinant KvBeta, NADPH fluorescence decrease slope, 10 min; at 10 µM; stronger effect = lower value.
The target in test [6] is Muscarinic acetylcholine receptor M4 (Homo sapiens) (UniProt P08173). Description: compounds altering M4/GIRK thallium flux, either direction, primary screen, M4 allosteric agonist project, cell-based, HEK293 M4/GIRK, BTC-AM (AID 625).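 Also: thallium influx through GIRK channels coupled to M4 in HEK293 cells with BTC-AM dye.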 As to conditions: at 10 µM, actives lie on both sides. In short, it runs like this: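 assay system = HEK293 cells with M4 receptor and GIRK channels | medium = pH 7.3 thallium assay buffer | doses = 10 µM final, single point | timing = cells overnight at 37 °C, BTC-AM loading 1 h, reads 2 min total | signal = BTC-AM fluorescence, 1 Hz kinetic reads | read-out = post-addition slope, 15–24 s, of baseline-normalized fluorescence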

A short description of test [7]: inhibitors of Sendai virus-induced IRF3 signaling, primary screen, TLR/RLR signaling modifier project, cell-based, Sendai virus stimulus, luciferase, 10K MLSCN set (AID 602276;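 active = inhibition at or above 50% at 10 µM; inactive = inhibition below 50%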;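 also: firefly luciferase from ISG56 promoter only with Renilla not read in this screen; 0% = Sendai virus plus DMSO and 100% = medium plus DMSO without virus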). As to conditions: HEK293 RL24 IRF3 luciferase reporter, at 10 µM, stronger effect = higher value.
Test [8] in a line: inhibitors of poly I:C-induced TLR3 signaling, primary screen, cell-based, poly I:C stimulus, luciferase, 10K MLSCN set (AID 602277;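 active = inhibition of the reporter signal at or above 50%; inactive = inhibition below 50%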). As to conditions: HEK293-TLR3 RL24 IRF3 luciferase reporter, at 10 µM, stronger effect = higher value. In general terms: A reporter such as luciferase makes a cellular process visible.

Muscarinic acetylcholine receptor M4 (Homo sapiens), sequence (P08173 whole entry, looked up): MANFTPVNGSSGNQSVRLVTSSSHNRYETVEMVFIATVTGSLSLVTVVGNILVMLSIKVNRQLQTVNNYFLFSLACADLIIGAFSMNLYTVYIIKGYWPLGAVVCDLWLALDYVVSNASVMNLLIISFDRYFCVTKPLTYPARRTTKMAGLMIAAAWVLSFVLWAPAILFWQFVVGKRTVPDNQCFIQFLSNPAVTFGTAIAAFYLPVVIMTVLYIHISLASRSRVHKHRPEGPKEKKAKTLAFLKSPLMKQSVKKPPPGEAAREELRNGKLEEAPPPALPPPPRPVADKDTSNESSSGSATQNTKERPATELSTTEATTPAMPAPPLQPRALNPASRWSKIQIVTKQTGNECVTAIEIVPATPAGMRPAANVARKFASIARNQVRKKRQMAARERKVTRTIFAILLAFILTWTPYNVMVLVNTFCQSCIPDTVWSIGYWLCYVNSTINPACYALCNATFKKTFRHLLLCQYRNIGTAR
Voltage-gated potassium channel subunit beta-2 (Rattus norvegicus), sequence (P62483 whole entry, looked up): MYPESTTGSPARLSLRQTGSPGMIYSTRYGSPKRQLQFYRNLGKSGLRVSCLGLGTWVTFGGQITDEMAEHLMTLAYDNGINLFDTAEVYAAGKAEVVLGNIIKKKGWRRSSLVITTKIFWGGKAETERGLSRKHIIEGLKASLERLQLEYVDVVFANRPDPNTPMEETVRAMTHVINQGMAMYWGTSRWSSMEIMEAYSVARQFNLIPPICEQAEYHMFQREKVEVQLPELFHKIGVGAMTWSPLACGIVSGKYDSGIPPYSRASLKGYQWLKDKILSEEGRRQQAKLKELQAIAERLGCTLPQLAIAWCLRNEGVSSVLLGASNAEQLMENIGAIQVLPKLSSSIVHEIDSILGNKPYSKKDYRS

Consider `COc1ccc(-n2cc(-c3ccccc3)c3c(N4CCN(CCO)CC4)ncnc32)cc1`, for which the cell count in test [1] is 568. The inhibition in test [1] is -26.5% (inactive); in test [3] it was -29.3% (inactive); in test [7], 13.2% (inactive); in test [8], 25.2% (inactive). Moreover, in test [2], the inhibition of aggregation is 3.6% (inactive). The nuclei count in test [2] turned out to be 102%; in test [3] it was 99.1%. In addition, the fluorescence slope is -0.519 (inactive) in test [4] and 0.003 (inactive) in test [6]. Further, the NADPH fluorescence slope in test [5] is -6.1e-07 (inactive).
As for `CC(C)=CCCC(C)NC(=O)NC1CCCCC1` (configuration not stated), the cell count in test [1] worked out at 227. The inhibition in test [1] was -9.6% (inactive); in test [3], -50.8% (inactive); in test [7] it was -0.0287% (inactive); in test [8], -0.553% (inactive). For the same compound, the inhibition of aggregation in test [2] is -23.2% (inactive). In addition, the nuclei count in test [2] turned out to be 91.1%; in test [3] it was 87%. Moreover, the fluorescence slope is -0.546 (inactive) in test [4] and 0.00495 (inactive) in test [6]. The NADPH fluorescence slope in test [5] is -2.7e-05 (inactive).
Turning to `CC1Cc2cc(/C(O)=C3/C(=O)C(=O)N(CCN4CCOCC4)C3c3cccc(O)c3)ccc2O1` (configuration not stated), the cell count in test [1] is 576. The inhibition in test [1] is -2.7% (inactive); in test [3], -18.4% (inactive); in test [7] it was -19.1% (inactive); in test [8] it was -6.57% (inactive). Moreover, in test [2], the inhibition of aggregation is -17.8% (inactive). In addition, the nuclei count is 105% in test [2] and 94.9% in test [3]. For the same compound, the fluorescence slope in test [4] is -0.573 (inactive); in test [6] it was 0.00539 (inactive). The NADPH fluorescence slope in test [5] was -8.9e-05 (inactive).
In the case of `Cc1cc(C)nc(N2CCC(C(=O)NCc3cccc(C(F)(F)F)c3)CC2)n1`, the cell count in test [1] amounted to 441. The inhibition in test [1] is 7.1% (inactive); in test [3] it was 45.5% (inactive); in test [7], 11.9% (inactive); in test [8] it was 14% (inactive). In addition, in test [2], the inhibition of aggregation was -55.6% (inactive). Besides, the nuclei count in test [2] came to 85.9%; in test [3] it was 85.1%. Also, the values for the fluorescence slope in test [4] and in test [6] were -0.227 (inactive) and 0.00567 (inactive), respectively. Moreover, in test [5], the NADPH fluorescence slope was -4.8e-06 (inactive).
Take `COc1cccc(C(=O)Nc2cccc(C(=O)N3CCOCC3)c2)c1`: the cell count in test [1] worked out at 354. Further, the inhibition in test [1] is 1.6% (inactive); in test [3] it was -121% (inactive); in test [7] it was 3.67% (inactive); in test [8], 1.87% (inactive). Also, in test [2], the inhibition of aggregation is 0.9% (inactive). For the same compound, the nuclei count in test [2] was 76%; in test [3], 95%. Also, the fluorescence slope in test [4] is -0.564 (inactive); in test [6] it was 0.00825 (inactive). In addition, the NADPH fluorescence slope in test [5] was -3.3e-05 (inactive).
Turning to `Cc1cc(C)cc(NC(=O)N2CCC(c3nc4ccccc4o3)CC2)c1`, the cell count in test [1] was found to be 405. Also, the inhibition in test [1] was 7.5% (inactive); in test [3], -66.7% (inactive); in test [7] it was 13.6% (inactive); in test [8], 18.7% (inactive). Further, the inhibition of aggregation in test [2] was -19.5% (inactive). Also, the nuclei count in test [2] is 94.7%; in test [3], 110%. For the same compound, the results for the fluorescence slope in test [4] and in test [6] were -0.494 (inactive) and 0.00524 (inactive), respectively. Further, in test [5], the NADPH fluorescence slope is 0.00013 (inactive).
Take `Nc1nc(CN2CCOCC2)cs1`: the cell count in test [1] was 650. The inhibition in test [1] is -4.8% (inactive); in test [3], 14.6% (inactive); in test [7] it was 15.2% (inactive); in test [8] it was 14.7% (inactive). Also, in test [2], the inhibition of aggregation was 7.7% (inactive). Moreover, the nuclei count in test [2] is 104%; in test [3] it was 113%. Also, the values for the fluorescence slope in test [4] and in test [6] were -0.577 (inactive) and 0.00598 (inactive), respectively. Moreover, in test [5], the NADPH fluorescence slope is -2.3e-05 (inactive).

(Values after PubChem BioAssay.)
